# Measurements as given in ChEMBL document CHEMBL5247635 (Eur J Med Chem, 2022).
# Activity calls are given as the source filed them. The calls are words filed in the database; no cut-off is given here.
# Tests used:
# [1] = biological target: Trypanothione reductase (Leishmania infantum) (UniProt A4HSF7); experiment: Time-dependent inhibition of Leishmania infantum TryR using TS2 as substrate assessed as decrease in initial velocity rate at fixed TS2 concentration
# Outline: (§1)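 Final assay: 40 mM HEPES pH 7.5, 1 mM EDTA, 300 µM NADPH, 60 µM NADP+, 150 µM DTNB, 3.1–100 µM TS2, 1.04% DMSO, 0.5 nM LiTryR, with serially diluted inhibitor. Enzyme was added last by automated dispenser to avoid preincubation. Progress curves were read at 412 nm at 26 °C; initial and steady-state velocities were fitted to kinetic models. Three independent experiments.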
# [2] = biological target: Trypanothione reductase (Leishmania infantum) (UniProt A4HSF7); experiment: Mixed non-competitive inhibition of Leishmania infantum TryR using TS2 as substrate assessed as increase in apparent inhibition constant of initial EI complex by plot analysis; outline: as §1
# Trypanothione reductase [3] = biological target: Trypanothione reductase (Trypanosoma congolense, UniProt P13110); experiment: Inhibition of HIS-tagged recombinant Trypanosoma congolense TryR oxidoreductase activity expressed in Escherichia coli in the presence of NADPH by spectrophotometry based DTNB-coupled assay
# Outline: (§2)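 HIS-tagged TryR from each species was expressed in E. coli. Activity was read by DTNB-coupled assay at 26 °C in 40 mM HEPES pH 7.5, 1 mM EDTA, 30 µM NADP+, 25 µM DTNB, 150 µM NADPH, 1.75% DMSO. Conditions were 50 µM TS2 and 0.5 nM enzyme; reaction started with NADPH + TS2. TNB absorbance at 412 nm. Three independent experiments.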
# Trypanothione reductase [4] = biological target: T1, Trypanothione reductase (Leishmania infantum, UniProt A4HSF7); experiment: Disruption of HIS-FLAG-tagged recombinant Leishmania infantum TryR dimerization expressed in Escherichia coli Rossetta BL21 (DE3) cells incubated for 16 hrs by ELISA analysis
# Outline: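 400 nM HIS-FLAG-tagged LiTryR (co-purified with HIS-tagged LiTryR as heterodimer) incubated with compound (3.1–75 μM) in 50 mM Tris pH 8.0, 300 mM NaCl, 16 h, 37 °C with vigorous shaking; centrifuged, supernatant captured on α-FLAG plates, detected with HRP-α-HIS antibody and o-phenylenediamine, A490. Signal normalized to DMSO; IC50 by nonlinear regression; triplicate, three independent experiments.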
# Leishmania infantum [5] = experiment: Antileishmanial activity against GFP-expressing Leishmania infantum intracellular amastigotes infected in human THP-1 derived macrophage cells assessed as reduction in parasite viability measured for 72 hrs by resazurin/alamar blue fluorometric assay; assay type: functional, organism-based
# Outline: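 Human THP-1-derived macrophages infected with GFP-expressing L. infantum amastigotes; compounds at 2.3–75 µM, infected cells monitored for 72 h. EC50 ± SE from three independent experiments.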
# [6] = Cytotoxicity against human HepG2 cells assessed as reduction in cell proliferation treated for 24 hrs by crystal violet staining based analysis; assay type: toxicity
# Leishmania infantum [7] = experiment: Antileishmanial activity against Leishmania infantum MCAN/ES/89/IPZ229/1/89 axenic amastigotes assessed as reduction in parasite viability treated for 24 hrs by PI staining based flow cytometry; assay type: functional, organism-based; details: MCAN/ES/89/IPZ229/1/89, 24 h
# Outline: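 Axenic amastigotes were seeded from log-phase cultures at 10^5 parasites/mL in M199-based medium at pH 5.4. They were derived from promastigotes by 3 days at 37 °C. Compounds at 2.3–75 µM for 24 h at 37 °C. Viability read by propidium iodide flow cytometry. EC50 ± SE from three independent experiments, each in triplicate.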
# Trypanothione reductase [8] = biological target: Trypanothione reductase (Trypanosoma brucei brucei, UniProt P39051); experiment: Inhibition of HIS-tagged recombinant Trypanosoma brucei TryR oxidoreductase activity expressed in Escherichia coli in the presence of NADPH by spectrophotometry based DTNB-coupled assay; outline: as §2
# [9] = biological target: Trypanothione reductase (Leishmania infantum) (UniProt A4HSF7); experiment: Time-dependent inhibition of Leishmania infantum TryR using TS2 as substrate assessed as decrease in final steady-state velocity at fixed TS2 concentration; outline: as §1
# [10] = Cytotoxicity against human HepG2 cells assessed as reduction in cell proliferation measured after 72 hrs by crystal violet staining based analysis; assay type: toxicity
# Trypanothione reductase [11] = biological target: T1, Trypanothione reductase; experiment: Mixed non-competitive inhibition of Leishmania infantum TryR using TS2 as substrate assessed as inhibition constant of two-step induced-fit mechanism by plot analysis; outline: as §1
# [12] = Selectivity index, ratio of CC50 for human HepG2 cells to EC50 for Leishmania infantum MCAN/ES/89/IPZ229/1/89 axenic amastigotes; assay type: toxicity; details: read-out: Ratio CC50/EC50
# Leishmania infantum [13] = experiment: Antileishmanial activity against Leishmania infantum promastigotes assessed as reduction in non-protein thiol content at 75 uM incubated for 1 hrs by CMF diacetate probe based flow cytometry relative to control; assay type: functional; set-up: scale not given: the % may be the effect or the level left
# Outline: (§3)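 Promastigotes grown in RPMI-1640 with 10% FCS and 25 mM HEPES pH 7.2 at 26 °C. Treatments were 75 µM for 1 h, 5 mM BSO for 72 h, or both combined; vehicle served as control. Some parasites were also H2O2-treated. Non-protein thiols read by flow cytometry as CMF diacetate green fluorescence in PI-excluding live parasites. Means of nine independent experiments with 99.0% confidence intervals.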
# [14] = biological target: Trypanothione reductase (Leishmania infantum) (UniProt A4HSF7); experiment: Mixed non-competitive inhibition of Leishmania infantum TryR using TS2 as substrate assessed as increase in apparent inhibition constant of high affinity EI complex by plot analysis; outline: as §1
# [15] = Selectivity index, ratio of CC50 for human HepG2 cells to EC50 for GFP-expressing Leishmania infantum intracellular amastigotes infected in human THP-1 derived macrophage cells; assay type: toxicity, cell-based; details: read-out: Ratio CC50/EC50
# Trypanothione reductase [16] = biological target: T1, Trypanothione reductase; experiment: Inhibition of HIS-tagged recombinant Leishmania infantum TryR oxidoreductase activity expressed in Escherichia coli in the presence of NADPH by spectrophotometry based DTNB-coupled assay
# Outline: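 HIS-tagged LiTryR was used in a DTNB-coupled assay at 26 °C. Buffer: 40 mM HEPES pH 7.5, 1 mM EDTA, 30 µM NADP+, 25 µM DTNB, 150 µM NADPH, 1.75% DMSO. Standard runs used 1 µM TS2 and 7 nM enzyme; cross-species runs used 50 µM TS2 and 0.5 nM enzyme. Started with NADPH + TS2; TNB read at 412 nm. Compounds were screened at 75 µM first. Three independent experiments.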
# Trypanothione reductase [17] = biological target: T1, Trypanothione reductase; experiment: Mixed non-competitive inhibition of Leishmania infantum TryR using TS2 as substrate assessed as inhibition constant of first equilibrium by plot analysis; outline: as §1
# Leishmania infantum [18] = experiment: Antileishmanial activity against Leishmania infantum promastigotes assessed as reduction in total thiol content at 75 uM treated for 1 hr by CMF diacetate probe based flow cytometry relative to control; assay type: functional; set-up: scale not given: the % may be the effect or the level left; outline: as §3
# Trypanothione reductase [19] = biological target: Trypanothione reductase (Trypanosoma cruzi, UniProt P28593); experiment: Inhibition of HIS-tagged recombinant Trypanosoma cruzi TryR oxidoreductase activity expressed in Escherichia coli in the presence of NADPH by spectrophotometry based DTNB-coupled assay; outline: as §2
# Leishmania infantum [20] = experiment: Antileishmanial activity against H2O2-induced Leishmania infantum promastigotes assessed as reduction in non-protein thiol content at 75 uM treated for 1 hr in presence of BSO by CMF diacetate probe based flow cytometry relative to control; assay type: functional; set-up: scale not given: the % may be the effect or the level left; outline: as §3
# [21] = Thermodynamic aqueous solubility of compound at 25 degreeC measured after 24 hrs by HPLC analysis; assay type: physicochemical; details: buffer, read-out: Therm_solubility
# Outline: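 Excess compound was suspended in water (pH 5.5), sonicated 10 min, equilibrated overnight at room temperature, and centrifuged. Supernatant was diluted and quantified by HPLC (UV 254 nm) against a five-point standard curve (10–500 µM).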
# T1 sequence (A4HSF7 whole entry): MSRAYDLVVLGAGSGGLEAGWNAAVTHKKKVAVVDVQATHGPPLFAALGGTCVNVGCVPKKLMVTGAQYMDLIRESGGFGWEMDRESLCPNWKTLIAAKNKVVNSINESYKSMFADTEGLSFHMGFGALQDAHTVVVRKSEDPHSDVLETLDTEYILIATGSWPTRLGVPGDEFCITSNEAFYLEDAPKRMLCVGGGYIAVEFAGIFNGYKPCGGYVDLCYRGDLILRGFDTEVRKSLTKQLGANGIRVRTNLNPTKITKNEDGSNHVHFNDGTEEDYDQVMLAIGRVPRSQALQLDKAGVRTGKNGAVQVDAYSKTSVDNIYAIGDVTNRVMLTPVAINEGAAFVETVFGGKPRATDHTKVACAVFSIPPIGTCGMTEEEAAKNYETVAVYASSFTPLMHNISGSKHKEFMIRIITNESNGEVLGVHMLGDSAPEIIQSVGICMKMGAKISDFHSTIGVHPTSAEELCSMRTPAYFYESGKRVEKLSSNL
# Sequence of Trypanothione reductase (Leishmania infantum) (A4HSF7 as listed by the source): as the sequence (A4HSF7 whole entry) above
# Sequence of Trypanothione reductase (Trypanosoma brucei brucei, UniProt P39051) (P39051 whole entry): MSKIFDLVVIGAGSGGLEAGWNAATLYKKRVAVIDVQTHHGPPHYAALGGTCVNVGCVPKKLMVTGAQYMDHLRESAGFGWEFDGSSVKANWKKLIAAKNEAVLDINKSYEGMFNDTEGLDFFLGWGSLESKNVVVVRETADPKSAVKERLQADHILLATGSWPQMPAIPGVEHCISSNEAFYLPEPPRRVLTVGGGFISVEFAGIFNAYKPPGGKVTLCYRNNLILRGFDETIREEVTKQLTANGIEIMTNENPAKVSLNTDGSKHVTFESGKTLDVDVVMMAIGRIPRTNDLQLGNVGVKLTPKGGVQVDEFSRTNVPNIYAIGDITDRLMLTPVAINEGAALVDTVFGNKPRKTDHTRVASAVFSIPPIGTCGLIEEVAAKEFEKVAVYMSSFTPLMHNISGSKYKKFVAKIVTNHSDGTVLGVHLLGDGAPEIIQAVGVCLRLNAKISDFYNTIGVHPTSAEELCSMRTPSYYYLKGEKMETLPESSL
# Sequence of Trypanothione reductase (Trypanosoma congolense, UniProt P13110) (P13110 whole entry): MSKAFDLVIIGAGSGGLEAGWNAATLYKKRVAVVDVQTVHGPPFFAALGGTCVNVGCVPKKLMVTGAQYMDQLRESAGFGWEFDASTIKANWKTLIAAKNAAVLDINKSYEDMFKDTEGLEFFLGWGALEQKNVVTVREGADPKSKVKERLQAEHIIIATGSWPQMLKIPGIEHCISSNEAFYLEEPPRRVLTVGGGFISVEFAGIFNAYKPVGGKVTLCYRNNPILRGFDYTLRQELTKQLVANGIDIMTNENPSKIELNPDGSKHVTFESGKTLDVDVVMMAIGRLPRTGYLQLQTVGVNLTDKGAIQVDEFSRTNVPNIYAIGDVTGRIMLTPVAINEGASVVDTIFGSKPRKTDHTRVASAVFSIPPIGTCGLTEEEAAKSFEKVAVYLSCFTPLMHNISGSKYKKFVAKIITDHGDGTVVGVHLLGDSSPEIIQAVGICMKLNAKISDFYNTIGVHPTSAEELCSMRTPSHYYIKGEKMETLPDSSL
# Sequence of Trypanothione reductase (Trypanosoma cruzi, UniProt P28593) (P28593 whole entry): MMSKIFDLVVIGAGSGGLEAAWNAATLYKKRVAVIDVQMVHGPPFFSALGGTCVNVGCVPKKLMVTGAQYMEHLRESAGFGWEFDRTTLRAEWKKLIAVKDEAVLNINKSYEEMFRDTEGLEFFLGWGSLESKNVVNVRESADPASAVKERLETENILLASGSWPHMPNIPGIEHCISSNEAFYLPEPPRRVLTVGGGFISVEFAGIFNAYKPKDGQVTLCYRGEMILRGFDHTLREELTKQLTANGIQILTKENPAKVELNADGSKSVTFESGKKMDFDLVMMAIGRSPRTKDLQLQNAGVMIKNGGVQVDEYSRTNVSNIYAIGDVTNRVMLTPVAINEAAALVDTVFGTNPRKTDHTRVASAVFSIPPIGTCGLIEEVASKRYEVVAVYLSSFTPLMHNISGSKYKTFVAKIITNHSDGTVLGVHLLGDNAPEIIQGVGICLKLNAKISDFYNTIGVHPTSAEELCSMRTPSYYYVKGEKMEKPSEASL
compound,measurement,setting,value
C[n+]1nn(-c2ccc(-c3nc(CCc4ccc(-c5ccccc5)cc4)cs3)c(OCCN3CCNC3=O)c2)cc1CCCCN.O=C(O)C(F)(F)F.O=S(=O)([O-])C(F)(F)F,inhibition,[1],Active
same,inhibition,[2],Active
same,IC50,Trypanothione reductase [3],3.6 µM
same,IC50,Trypanothione reductase [4],10.3 µM
same,EC50,Leishmania infantum [5],8.7 µM
same,CC50 at 24 h,[6],> 75 µM
same,EC50,Leishmania infantum [7],11.6 µM
same,IC50,Trypanothione reductase [8],4.9 µM
same,inhibition,[9],Active
same,CC50 at 72 h,[10],> 75 µM
same,Ki,Trypanothione reductase [11],0.2 µM
same,selectivity ratio,[12],> 6.5
same,Activity,Leishmania infantum [13],20%
same,inhibition,[14],Active
same,selectivity ratio,[15],> 8.6
same,IC50,Trypanothione reductase [16],5.2 µM
same,Ki,Trypanothione reductase [17],1.2 µM
same,Activity,Leishmania infantum [18],15%
same,IC50,Trypanothione reductase [19],9.2 µM
same,Activity,Leishmania infantum [20],50%
same,solubility thermodynamic at 24 h,[21],12.4 mg/mL
